Compound activity from PubChem BioAssay.
CAL PDZ FP-1: inhibitors of human CAL PDZ peptide binding; purified CAL PDZ, TMR-peptide fluorescence polarization, 1 h; inhibition, % at 20 µM; 0.02% of 330,000 active; AID 504414;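 active means highest replicate inhibition of at least 40%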
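material = purified tagged CAL PDZ domain construct (CerCALP) | buffer or medium = sodium phosphate/NaCl buffer pH 7.4 with TCEP, IgG, Thesit | reagent = TMR-labelled reporter peptide T*-PRC34 bound in PDZ groove | incubation = 1 h room-temperature incubation prior to read | measured by = fluorescence polarization (mP) | evaluation = percent inhibition from loss of millipolarization | control set = unlabelled peptide and DMSO controls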
SIRT5 inh: sirtuin-5 (human) deacylase inhibition; Purified SirT5, succinyl-peptide AMC, trypsin-coupled fluorescence; Q9NXA8; 1.1% of 330,000 active; inhibition, % at 15 µM; AID 652115; in the data active means inhibition above about 15%; inconclusive means no clear call, values can overlap the other calls
Target sequence (Q9NXA8 whole entry, looked up): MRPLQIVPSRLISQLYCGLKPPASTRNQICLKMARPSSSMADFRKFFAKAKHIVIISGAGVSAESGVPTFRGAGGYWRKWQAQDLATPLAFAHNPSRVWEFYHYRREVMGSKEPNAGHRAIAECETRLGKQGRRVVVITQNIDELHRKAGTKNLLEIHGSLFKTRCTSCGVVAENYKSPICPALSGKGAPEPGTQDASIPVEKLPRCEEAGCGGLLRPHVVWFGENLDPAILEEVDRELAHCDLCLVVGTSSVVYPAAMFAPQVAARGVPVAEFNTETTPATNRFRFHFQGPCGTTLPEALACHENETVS
DENV2 CPE: protects cells from dengue virus 2 cytopathic effect; DENV2-infected cells, cytopathic effect rescue, plate reader; CPE inhibition, % at 9.99 µM; 1.7% of 350,000 active; in the data active means CPE inhibition above about 20%, passing the limit was not always enough; inconclusive means no clear call, values can overlap the other calls; tested in BHK-21 cells
ERAP1 HTS inh: ERAP1 (human) enzyme inhibition. Q9NZ08. inhibition, % at 10.7 µM. recombinant ERAP1, Leu-AMC fluorescence, 60 min. 0.15% of 340,000 active;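 active means mean replicate inhibition of at least 30%, or all replicates individually reaching that 30% level; inactive means mean below 30% and not every replicate reaching it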
S100A4 inh HTS: blocks human S100A4 binding to myosin IIA peptide | 0.14% of 360,000 active | inhibition, % at 10.7 µM | S100A4/TAMRA-MyoIIA peptide fluorescence polarization;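 active means mean inhibition of at least 70% across replicates, with every replicate also reaching that level; inconclusive means mean inhibition reaches 70% but some replicates fall short; inactive means mean inhibition below 70%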
Target sequence (P26447 whole entry, looked up): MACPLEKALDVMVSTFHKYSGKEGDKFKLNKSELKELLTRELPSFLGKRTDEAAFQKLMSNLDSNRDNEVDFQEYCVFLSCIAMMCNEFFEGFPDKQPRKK
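Compound dosing: one dose per compound; test system: human S100A4 monomer with TAMRA-labelled myosin IIA peptide; probe or stimulus: TAMRA-labelled myosin IIA heavy-chain peptide probe, 5 nM; medium: HEPES buffer with Ca2+, pH 7.2; schedule: 5 min incubation before reading; benchmarks: neutral control DMSO, positive control TFP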
CAL PDZ FP-2: blocks peptide binding to the human CAL PDZ domain; Q9HD26; purified CAL PDZ, TMR-peptide fluorescence polarization, 1 h; inhibition, % at 24.9 µM; 0.92% of 300,000 active; AID 602252;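 active means mean inhibition of at least 30% with at least half of replicates also reaching 30%; inconclusive means no clear call, values can overlap the other calls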
Hits are given with their value; . = inactive; ? = inconclusive; / = no result shown; ! = a repeat was not active. An excerpt weighted towards active compounds, which were near 2.9% of everything screened.

SMILES	CAL PDZ FP-1	SIRT5 inh	DENV2 CPE	ERAP1 HTS inh	S100A4 inh HTS	CAL PDZ FP-2
Cc1ccc(S(=O)(=O)c2cc3ccccc3nc2N)cc1	.	.	.	.	.	40
O=C(C[C@H]1CC[C@@H]2[C@H](COC[C@@H](O)CN2Cc2ccccc2F)O1)N[C@H]1CCN(Cc2ccccc2)C1	/	23	.	.	.	/
CN(C)N1C(N)=C(C#N)C(c2ccccc2)C2=C1CC(C)(C)CC2=O (stereo unspecified)	.	.	46	.	.	.
Clc1ccc(OCCCc2nc(-c3cccnc3)no2)c(Cl)c1	.	/	/	/	/	.
COc1ccc(OC)c(NC(=O)C2CC(C)=C(C)CC2C(=O)O)c1 (stereo unspecified)	.	/	/	/	/	42.7
Cc1noc(C)c1NC(=O)Nc1ccc2c(c1)C(=O)N([C@H](C)CO)C[C@H](C)[C@@H](CN(C)Cc1ccc(Cl)c(Cl)c1)O2	/	.	.	.	.	/
C[C@@H]1CN([C@@H](C)CO)C(=O)c2cc(NS(=O)(=O)c3cccs3)ccc2O[C@@H](C)CCCCO[C@@H]1CN(C)Cc1ccc2c(c1)OCO2	/	/	.	/	/	/
O=C(Nc1ccccc1)N1C[C@H]2[C@@H](c3ccccc31)[C@H](CO)N2C(=O)c1ccccc1F	/	.	.	.	.	/
COc1ccc(CN(C)C[C@@H]2Oc3ccc(NC(=O)Cn4cnnn4)cc3C(=O)N([C@H](C)CO)C[C@H]2C)cc1	/	.	.	.	.	/
C[C@H](CO)N1C[C@H](C)[C@@H](CN(C)C(=O)NC2CCCCC2)OCCCC[C@H](C)Oc2ccc(NC(=O)c3ccncc3)cc2C1=O	/	.	.	.	.	/
O=C(N=C1SC2CS(=O)(=O)CC2N1c1cccc(F)c1)C1CC1 (stereo unspecified)	.	.	.	.	.	61.8
CC(C)C[C@H](NS(=O)(=O)c1ccc(F)cc1F)C(=O)N1CCC[C@H]1C(=O)NCc1ccccc1	/	23	.	.	.	/
C#CCSc1cc(C(F)(F)F)nc(-c2ccccn2)n1	/	20	.	.	.	.
O=C(c1ccccn1)N1CC2(C1)[C@@H](c1ccccc1)[C@@H](CO)N2C(=O)CC1CC1	/	.	34.6	.	.	/
c1ccc(CCC2CCCCN2Cc2cn[nH]c2-c2cc3ccccc3o2)nc1 (stereo unspecified)	.	.	.	.	.	101.2
C[C@H](CO)N1C[C@H](C)[C@@H](CN(C)Cc2ccc3c(c2)OCO3)Oc2cc(C#CCN(C)C)ccc2S1(=O)=O	/	.	.	.	.	/
CCc1cnc(N2[C@@H](C#N)[C@@H](c3ccccc3C3=CCCC3)[C@@H]2CO)s1	/	.	20	.	.	/
O=C(N=C1SC2CS(=O)(=O)CC2N1c1ccccc1)C1CC1 (stereo unspecified)	.	.	.	.	.	.
Cc1ccc(S(=O)(=O)NCC[C@H]2CC[C@@H](NS(=O)(=O)c3ccccc3Cl)[C@@H](CO)O2)cc1	/	.	.	.	.	/
CC(C)Oc1ccc2nnnn2n1	/	.	/	.	.	130.3
C[C@H]1CCCCO[C@@H](CN(C)Cc2ccc3c(c2)OCO3)[C@@H](C)CN([C@@H](C)CO)C(=O)c2cc(NS(=O)(=O)c3cccs3)ccc2O1	/	/	59!	/	/	/
CC(C)CC#Cc1ccc2c(c1)O[C@@H](CN(C)C)[C@@H](C)CN([C@@H](C)CO)S2(=O)=O	/	.	27.0	.	.	/
CCN1C(=O)CS/C1=N\S(=O)(=O)c1ccccc1	.	.	.	/	.	76
Cc1ccc(SCCNC(=S)Nc2cc(C)ccc2C)cc1	.	/	/	/	/	.
CCCNC(=O)Nc1ccc2c(c1)C(=O)N(C)C[C@H](OC)[C@H](C)CN(Cc1ccc(-c3ccccn3)cc1)[C@H](C)CO2	/	15	?	.	.	/
SMILES	CAL PDZ FP-1	SIRT5 inh	DENV2 CPE	ERAP1 HTS inh	S100A4 inh HTS	CAL PDZ FP-2
COc1ccc(C(C)(NC(C)=O)c2nc(-c3cccc(F)c3)cs2)cc1 (stereo unspecified)	/	/	29	.	.	/
C/C=C/c1ccc(C2[C@@H]3CN(C(=O)Nc4ccc5c(c4)OCO5)C[C@H]2N3)cc1 (stereo partly specified)	/	/	27!	/	/	/
CC(=O)N1[C@@H]2Cn3c(ccc(-c4ccc(F)cc4)c3=O)[C@H]1[C@@H](C(=O)N(C)C)[C@@H]2CO	/	.	27	.	.	/
COc1ccc(CN2CCC(n3nccc3NC(=O)C3CCCC3)CC2)c(OC)c1	.	.	.	.	.	.
CCCCc1ncc(CN2CCC(n3nccc3NC(=O)c3ccccc3OC)CC2)[nH]1	.	.	.	.	.	111
O=C(C[C@@H]1CC[C@H](NC(=O)Nc2ccc3c(c2)OCO3)[C@H](CO)O1)NCc1ccc2c(c1)OCO2	/	.	.	.	.	/
